In ChEMBL document CHEMBL3233000, “Cytotoxic ent-kaurane diterpenoids from Isodon wikstroemioides” (J Nat Prod, 2014):

Columns and labels:
Assay type in all cases: functional, cell-based
A549 = test: Cytotoxicity against human A549 cells assessed as growth inhibition after 48 hrs by MTS assay; conditions: A549, 48 h
Summary of the method: (§1)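 Cell lines from ATCC, grown in RPMI-1640 or DMEM with 10% FBS at 37 °C, 5% CO2. Cells seeded, incubated 12 h at 37 °C, then screened at 40 μM for 48 h with MTS read-out. Where growth inhibition reached 50%, retested at 0.064, 0.32, 1.6, 8 and 40 μM in triplicate. Cisplatin and paclitaxel were positive controls. IC50 by Reed and Muench method.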

HL-60 = test: Cytotoxicity against human HL60 cells assessed as growth inhibition after 48 hrs by MTS assay; conditions: HL-60, 48 h; summary of the method: as §1
SW480 = test: Cytotoxicity against human SW480 cells assessed as growth inhibition after 48 hrs by MTS assay; conditions: SW480, 48 h; summary of the method: as §1
SMMC-7721 = test: Cytotoxicity against human SMMC7721 cells assessed as growth inhibition after 48 hrs by MTS assay; conditions: SMMC-7721, 48 h; summary of the method: as §1
RAW264.7 = test: Inhibition of nitric oxide production in LPS-stimulated mouse RAW264.7 cells after 18 hrs by griess reagent based plate reader analysis; conditions: RAW264.7, 18 h
Summary of the method: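 RAW264.7 macrophages seeded at 2 × 10^5 cells/well. Treated with serial dilutions (top concentration 25 μM), then stimulated with LPS 1 μg/mL for 18 h. Supernatant NO measured with Griess reagents, absorbance 550 nm. MG-132 was the positive control. Viability was checked in parallel by MTT (595 nm) to exclude cytotoxic interference.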

MCF7 = test: Cytotoxicity against human MCF7 cells assessed as growth inhibition after 48 hrs by MTS assay; conditions: MCF7, 48 h; summary of the method: as §1

Row | Compound | IC50 (RAW264.7) | IC50 (A549) | IC50 (HL-60) | IC50 (SW480) | IC50 (SMMC-7721) | IC50 (MCF7)
1 | C=C1C(=O)[C@@]23CC[C@@H]4[C@@](C)(CO)[C@H](O)CC[C@@]4(C)[C@@H]2C[C@H](O)[C@@H]1C3 | 4.7 µM | 3.7 µM | 4.1 µM | 2.7 µM | 4.1 µM | 4.8 µM
2 | C=C1[C@@H]2C[C@H](OC(C)=O)[C@H]3[C@]4(C)[C@@H](OC(C)=O)C[C@H](O)C(C)(C)[C@H]4C(=O)[C@H](OC(C)=O)[C@]3(C2)[C@@H]1O [ADENANTHIN J] | – | > 10 µM | > 10 µM | > 10 µM | > 10 µM | > 10 µM
3 | C=C1[C@H]2[C@@H](O)[C@@]3([C@H](O)C[C@@H]4[C@@](C)(CO)CCC[C@@]4(C)[C@@H]3C[C@@H]2O)[C@@H]1OC(C)=O [ALBOPILOSIN B] | – | > 10 µM | > 10 µM | > 10 µM | > 10 µM | > 10 µM
4 | C=C1[C@H]2C[C@@]3(CC[C@@H]4[C@@](C)(CO)CCC[C@@]4(C)[C@@H]3C[C@@H]2O)[C@@H]1O | 23.9 µM | > 10 µM | > 10 µM | > 10 µM | > 10 µM | > 10 µM
5 | C=C1[C@@H]2C[C@H](OC(C)=O)[C@H]3[C@]4(C)[C@@H](OC(C)=O)C[C@H](O)C(C)(C)[C@H]4C(=O)[C@H](O)[C@]3(C2)[C@@H]1O [NERVONIN E] | – | > 10 µM | > 10 µM | > 10 µM | > 10 µM | > 10 µM
6 | C=C1C(=O)[C@@]23[C@H](O)C[C@@H]4[C@@](C)(CO)[C@H](O)CC[C@@]4(C)[C@@H]2C[C@H](O)[C@@H]1[C@H]3O | – | > 10 µM | > 10 µM | > 10 µM | > 10 µM | > 10 µM
7 | C=C1[C@@H]2C[C@H](O)[C@H]3[C@]4(C)[C@@H](OC(C)=O)C[C@H](O)C(C)(C)[C@H]4[C@@H](OC(C)=O)[C@H](OC(C)=O)[C@]3(C2)[C@@H]1O [NERVONIN G] | – | > 10 µM | > 10 µM | > 10 µM | > 10 µM | > 10 µM
8 | C=C1C(=O)[C@@]23[C@H](O)C[C@@H]4C(C)(C)[C@H](O)CC[C@@]4(C)[C@@H]2[C@@H](O)[C@H](O)[C@@H]1[C@H]3O | – | > 10 µM | > 10 µM | > 10 µM | > 10 µM | > 10 µM
9 | C=C1C(=O)[C@@]23[C@H](O)C[C@@H]4[C@@](C)(CO)[C@@H](O)CC[C@@]4(C)[C@@H]2CC(=O)[C@@H]1[C@H]3O | – | > 10 µM | > 10 µM | > 10 µM | > 10 µM | > 10 µM
10 | C=C1[C@H]2[C@@H](O)[C@@]3([C@H](O)C[C@@H]4[C@@](C)(CO)CCC[C@@]4(C)[C@@H]3C[C@@H]2O)[C@@H]1O | – | > 10 µM | > 10 µM | > 10 µM | > 10 µM | > 10 µM
11 | C=C1[C@@H]2C[C@H](OC(C)=O)[C@H]3[C@]4(C)[C@@H](OC(C)=O)C[C@H](O)C(C)(C)[C@H]4C(=O)[C@H](O)[C@]3(C2)[C@@H]1OC(C)=O [ADENANTHIN K] | – | > 10 µM | > 10 µM | > 10 µM | > 10 µM | > 10 µM
12 | C=C1C(=O)[C@@]23[C@H](O)C[C@@H]4[C@@](C)(CO)CCC[C@@]4(C)[C@@H]2[C@@H](O)C[C@@H]1[C@H]3O [RABDOKUNMIN D] | – | > 10 µM | > 10 µM | > 10 µM | > 10 µM | > 10 µM
13 | C=C1C(=O)[C@@]23[C@H](O)C[C@@H]4[C@@](C)(CO)CCC[C@@]4(CO)[C@@H]2C[C@H](O)[C@@H]1[C@H]3O | – | > 10 µM | > 10 µM | > 10 µM | > 10 µM | > 10 µM
14 | C=C1[C@@H]2CC[C@H]3[C@]4(C)CCC(=O)[C@](C)(CO)[C@H]4CC[C@]3(C2)[C@@H]1O | – | > 10 µM | > 10 µM | > 10 µM | > 10 µM | > 10 µM
15 | CC(=O)O[C@H]1C(=O)[C@@]2(C)[C@H]([C@H](OC(=O)c3ccccc3)[C@]3(O)C[C@H](OC(=O)[C@H](O)[C@@H](NC(=O)c4ccccc4)c4ccccc4)C(C)=C1C3(C)C)[C@]1(OC(C)=O)CO[C@@H]1C[C@@H]2O [PACLITAXEL] | – | < 0.008 µM | < 0.008 µM | < 0.008 µM | < 0.008 µM | < 0.008 µM

Further lines, with some results ahead:

Row | IC50 (RAW264.7) | Compound | IC50 (A549) | IC50 (HL-60) | IC50 (SW480) | IC50 (SMMC-7721) | IC50 (MCF7)
16 | 5 µM | C=C1C(=O)[C@]23[C@H](O)[C@H]1[C@@H](O)C[C@H]2[C@]1(C)CCC[C@](C)(COC(C)=O)[C@H]1C[C@H]3OC(C)=O | 2.7 µM | 2.9 µM | 0.9 µM | 3.5 µM | 1.6 µM
17 | 16.5 µM | C=C1C(=O)[C@@]23[C@H](O)C[C@@H]4[C@@](C)(CO)CCC[C@@]4(C)[C@@H]2C[C@H](O)[C@@H]1[C@H]3OC(C)=O | > 10 µM | > 10 µM | 8.6 µM | > 10 µM | > 10 µM
18 | 4.8 µM | C=C1C(=O)[C@@]23CC[C@@H]4[C@@](C)(CO)CCC[C@@]4(C)[C@@H]2C[C@H](O)[C@@H]1[C@H]3O | > 10 µM | 8.8 µM | 4 µM | 4 µM | > 10 µM
19 | 0.8 µM | C=C1C(=O)[C@@]23[C@H](O)C[C@@H]4C(C)(C)CCC[C@@]4(C)[C@@H]2C[C@H](O)[C@@H]1[C@H]3O [ISOSCOPARIN L] | 0.8 µM | 0.5 µM | 0.6 µM | 1.2 µM | 0.4 µM
20 | 3.5 µM | C=C1C(=O)[C@]23C[C@H]1[C@@H](O)C[C@H]2[C@]1(C)CCC[C@](C)(CO)[C@H]1C[C@H]3O | 4.4 µM | 3.6 µM | 1.4 µM | 4 µM | 4.9 µM
21 | 7.2 µM | C=C1C(=O)[C@]23[C@H](O)[C@H]1[C@@H](O)[C@H](O)[C@H]2[C@]1(C)CCCC(C)(C)[C@H]1C[C@H]3OC(C)=O | > 10 µM | 8.8 µM | 4.7 µM | 5.8 µM | > 10 µM
22 | 2.5 µM | C=C1C(=O)[C@@]23C[C@H](O)[C@@H]4C(C)(C)CCC[C@@]4(C)[C@@H]2[C@@H](O)C[C@@H]1[C@H]3O | 5.1 µM | 4.8 µM | 2.3 µM | 5.1 µM | 3.7 µM
23 | 1.9 µM | C=C1C(=O)[C@@]23CC[C@H]4[C@@](C)(CCC[C@]4(C)C=O)[C@@H]2C[C@H](O)[C@@H]1[C@H]3O | 0.9 µM | 3.2 µM | 1 µM | 1.4 µM | 1.7 µM
24 | 2.8 µM | C=C1C(=O)[C@]23C[C@H]1CC[C@H]2[C@]1(CO)CCC[C@](C)(CO)[C@H]1C[C@H]3O | > 10 µM | > 10 µM | 4 µM | 7.1 µM | 7.3 µM
25 | 1 µM | C=C1C(=O)[C@@]23[C@H](O)C[C@@H]4C(C)(C)CCC[C@@]4(C)[C@@H]2[C@@H](O)C[C@@H]1[C@H]3O [PHYLLOSTACHYSIN F] | 2.3 µM | 3.3 µM | 1.1 µM | 2.1 µM | 1.5 µM
26 | 2.7 µM | C=C1C(=O)[C@@]23[C@H](O)C[C@H]4[C@@](C)(CCC[C@]4(C)C=O)[C@@H]2C[C@H](O)[C@@H]1[C@H]3O [MACROCALYXIN C] | > 10 µM | 3.7 µM | 2.1 µM | 4 µM | 3.7 µM
27 | 1.9 µM | C=C1C(=O)[C@@]23[C@H](O)C[C@@H]4C(C)(C)CCC[C@@]4(C)[C@@H]2[C@@H](O)[C@H](O)[C@@H]1[C@H]3O [RABDOLOXIN B] | 4.4 µM | 2.9 µM | 2.4 µM | 3.4 µM | 3 µM
28 | 7.2 µM | C=C1C(=O)[C@@]23[C@H](O)C[C@@H]4C(C)(C)CCC[C@@]4(C)[C@@H]2[C@@H](O)[C@H](O)[C@@H]1[C@H]3OC(C)=O [RABDOKUNMIN A] | > 10 µM | 8.8 µM | 4.7 µM | 5.8 µM | > 10 µM
29 | 3.3 µM | C=C1C(=O)[C@]23C[C@H]1C[C@H](OC(C)=O)[C@H]2[C@]1(C)[C@@H](OC(C)=O)C[C@H](O)C(C)(C)[C@H]1C(=O)[C@@H]3OC(C)=O [ADENANTHIN] | 3.3 µM | 3.6 µM | 2 µM | 4 µM | 2.8 µM
30 | 1 µM | C=C1C(=O)[C@@]23[C@H](O)C[C@@H]4[C@@](C)(CO)CCC[C@@]4(C)[C@@H]2CC[C@@H]1[C@H]3O [EXCISANIN C] | 2.1 µM | 3 µM | 1.3 µM | 2.7 µM | 1.6 µM
